MPTP block: inhibitors of mitochondrial permeability transition pore; isolated mouse mitochondria, Ca2+ swelling absorbance, 30 min; inhibition, % at 10 µM; hit rate 1.4% among 360,000;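 active = inhibition of 50% or more, scaled per plate between neutral and stimulator controls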;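 also: 0% = DMSO wells given calcium and 100% = 1 mM EGTA wells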
DTT redox prof: compounds producing H2O2 with reducing agent – biochemical, NIH compound library profiling, artefact control for MLSCN library redox annotation, primary screen; DTT-dependent redox cycling H2O2, phenol red/HRP absorbance; 100% = 100 µM peroxide control, 0% = buffer; activation, % at 10 µM; hit rate 0.03% among 200,000;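 active = activation of at least 50% relative to the plate's high and low controls in the primary single-dose screen; inactive = activation below 50%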;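 also: compound incubated with DTT at 0.8 mM final as the reducing agent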
Lipid droplet: modulators of hepatic lipid droplet formation; AML12 mouse hepatocytes, oleate lipid droplets, BODIPY imaging; inhibition, % at 6.5 µM; hit rate 0.4% among 240,000;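 active = lipid droplet intensity inhibited by at least 50%, with more than 500 cells counted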
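Technique: fluorescence imaging, 20x objective, two fields per well / Assay system: AML12 hepatocytes (mouse) / Measure: % inhibition of lipid droplet signal / Doses: 6.5 µM single-point dosing / Incubation: overnight exposure / Reagent: 100 µM oleic acid challenge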
Lmaj promast: reduces viability of Leishmania major promastigotes. resazurin fluorescence viability. inhibition, % at 10 µM. hit rate 9% among 200,000. AID 1063; in the data active = inhibition above about 50%;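 also: promastigotes grown with compound for 44 hours at 28 °C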
T cruzi inh: T. cruzi replication inhibition; inhibition, % (no concentration beside the values); hit rate 1.4% among 300,000; AID 1885; T. cruzi beta-gal in NIH3T3, luminescence, 90 h;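 active = mean inhibition across valid replicates above about 55%, limit read from the data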;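 also: signal also drops with host cell toxicity which is not excluded here; 0% = plate median of DMSO wells and 100% = zero luminescence signal; higher percent means less beta-gal luminescence so fewer parasites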
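Material: NIH/3T3 host cells with β-galactosidase reporter T. cruzi; Input: 5,000 host fibroblasts per well; Medium: DMEM, 2% fetal bovine serum; Compound: 50 nL DMSO compound solution per well; Schedule: 3 h host attachment, then at least 90 h co-culture; Detection: luminescent β-galactosidase signal after 60 min lysis.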
MPTP counter: mitochondrial membrane potential, counter-screen. shares compounds with MPTP block. isolated mitochondria, Rhodamine 123 fluorescence. inhibition, % at 10 µM. hit rate 78% among 5,000. AID 624504; in the data active = inhibition above about 22%;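 also: 0% = DMSO vehicle and 100% = positive control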
MPTP swell DR: MPTP inhibition, dose response swelling confirmation | isolated mitochondria swelling, absorbance | IC50, µM | hit rate 58% among 780 | shares compounds with MPTP block; in the data active = IC50 below about 20 µM
MPTP counter DR: active in counter-screen for permeability transition pore inhibitors | shares compounds with MPTP block | isolated mitochondria counterscreen, fluorescence read-out | IC50, µM | hit rate 49% among 780 | AID 651564; in the data active = IC50 below about 80 µM
* = called active by the depositor; i = inactive; · = no result given. This is one part of a sample in which hits are shown more often than they occur.

SMILES	MPTP block	DTT redox prof	Lipid droplet	Lmaj promast	T cruzi inh	MPTP counter	others
COc1ccc(NC(=S)Nc2nc(CC(=O)Nc3ccccc3OC)cs2)cc1	75.4*	-3.5	·	13.2	-13.0	79.1*
C=CC(c1ccccc1)C(C(=O)c1ccccc1)N(C)C (stereo not drawn)	-0.8	-1.6	-4.7	9.2	·	·
O=C(NC(=O)c1cnccc1C(F)(F)F)Nc1ccccc1	1.4	·	-24.4	·	-11.8	·
Cc1nn(C(C)C(=O)NNC(=S)Nc2ccc(Cl)cc2)c(C)c1[N+](=O)[O-] (stereo not drawn)	51.4*	-1.6	13.3	-6.4	8.6	60.0*
CC(C)(C)c1ccccc1OCCCCCNCCO	90.0*	-0.8	-2.0	93.0*	22.8	-14.7	MPTP swell DR=7.88*;MPTP counter DR=>80
CCc1ccc(-c2cc(C(=O)N3N=C(C(F)F)CC3(O)C(F)F)c3ccccc3n2)cc1 (stereo not drawn)	84.2*	-3.7	·	71.2*	59.0*	83.4*
Cc1nn(C2CCS(=O)(=O)C2)c(C)c1C=O (stereo not drawn)	0.1	-0.9	-1.3	-11.8	-4.4	·
CC[C@@H](C(=O)[C@@H](C)[C@@H](O)[C@H](C)[C@@H]1O[C@@H]([C@@H](CC)C(=O)O)CC[C@@H]1C)[C@H]1O[C@]2(C=C[C@@H](O)[C@]3(CC[C@@](C)([C@H]4CC[C@](O)(CC)[C@H](C)O4)O3)O2)[C@H](C)C[C@@H]1C	4.3	·	·	·	·	·
Cc1ccc(C(=O)NCCNC(=O)c2ccco2)cn1	-0.8	·	36.6	·	-0.8	·
COc1ccc(OC)c(NC(=O)COC(=O)CCc2ccc(S(=O)(=O)N3CCOCC3)cc2)c1	0.3	·	·	·	·	·
Cc1ccc(S(=O)(=O)NCCC(=O)Nc2ccc(Cl)c(Cl)c2)cc1C	37.1	0.2	-50.0	7.7	15.5	·
COc1cc(OC)cc(C(=O)N2CCN(C3CCC(C)CC3)CC2)c1 (stereo not drawn)	1.1	·	·	·	·	·
CC(C)(C)NC(=O)C(c1cc2ccccc2o1)n1c(-c2ccc(-c3ccccc3)cc2)nc2ccccc21 (stereo not drawn)	2.3	·	·	·	·	·
COc1ccccc1-c1noc2ncnc(Nc3cccc(C)c3C)c12	0.4	·	-15.8	·	-20.9	·
Cc1cccc(NC(=O)c2ccc(C(=O)c3ccccc3)o2)c1	-0.2	-0.7	2.9	-2.7	0.1	·
CCOc1c(OC(C)=O)ccc(/C=C2\N=C(SCC)SC2=O)c1[N+](=O)[O-]	89.0*	0.4	·	-4.0	-22.4	71.6*
COc1ccc(-c2n[nH]c(C(F)(F)F)c2-c2cc3ccccc3o2)c(O)c1	54.6*	1.8	·	37.3	-19.5	60.0*
COC(=O)c1cc(=O)n(Cc2ccc(OC)cc2)c(=NCc2ccc(OC)cc2)s1	2.9	-0.3	-20.0	7.2	-0.2	·
O=C(Nc1ccc(Oc2ncnc3cc(Cl)ccc23)nc1)Nc1cccc(C(F)(F)F)c1	89.5*	·	18.1	·	5.1	25.4*
CCCCCN=C(N)N/N=C/c1c[nH]c2ccc(OC)cc12	85.1*	·	·	·	35.5	23.2*
Cc1c(C(=O)NC2CCN(Cc3ccccc3)C2)oc2c(Cl)cccc12 (stereo not drawn)	63.4*	·	-8.3	·	31.1	-4.5	MPTP swell DR=>100;MPTP counter DR=>80
Cc1cc(N2CCCC2=O)cc(C)c1S(=O)(=O)NCCOc1ccc(C(C)(C)C)cc1	104.6*	0.5	-31.9	5.8	14.2	98.6*
Cc1cc(C)c(C(=O)c2ccc(C(=O)NC(C)(C)C)cc2)c(C)c1	-0.4	0.4	16.7	48.3	13.4	·
CC(=O)c1cccc(NC(=O)Nc2ccc3c(c2)N(C)C(=O)CS3)c1	90.3*	0.8	-1.1	7.1	-9.4	76.4*
CCOC(=O)COc1ccc(S(=O)(=O)NCc2ccncc2)cc1	88.5*	1.1	-25.2	-4.9	-56.1	85.6*
SMILES	MPTP block	DTT redox prof	Lipid droplet	Lmaj promast	T cruzi inh	MPTP counter	others
Cc1ccc([C@@H]2CC(=O)[C@@H]3CN(S(=O)(=O)c4ccccc4C)[C@H](c4ccc(Cl)cc4)C[C@@H]3N2S(=O)(=O)c2ccc(C)cc2)cc1	58.1*	·	·	·	·	77.1*
CN(CC1COc2ccccc2O1)C(=O)c1ccc(Cl)c(S(=O)(=O)N2CCCCCC2)c1 (stereo not drawn)	0.0	·	·	·	·	·
S=C(NCc1ccccc1)Nc1cccc(Cl)c1	97.0*	-0.1	15.7	18.1	8.8	100.9*
O=C(Nc1ccccc1)Nc1cccc2ccccc12	70.6*	·	-2.8	·	-7.9	75.2*
O=c1oc2ccccc2c(Nc2ccc3ccccc3c2)c1[N+](=O)[O-]	62.5*	0.9	·	38.2	-9.6	77.8*
Fc1ccc(NC(=S)Nc2ccccc2OC(F)F)cc1Cl	99.7*	0.3	-41.6	12.2	-15.1	75.8*
Cc1ccc(NC(=O)CC(O)(C(F)(F)F)C(F)(F)F)c(Br)c1	52.8*	0.5	-0.2	-3.9	-2.7	79.0*
CCOc1ccc(NC(=O)C2C3CC/C=C\CCC32)cc1 (stereo not drawn)	2.6	·	-2.1	·	-2.3	·
CCOC(=O)C(NCCOC)(NC(C)=O)C(F)(F)F (stereo not drawn)	0.5	·	13.7	·	10.5	·
O=C1/C(=C/c2ccccn2)SC(=S)N1c1ccc(O)cc1	1.5	·	-4.4	·	-35.7	·
CC(C)(C)n1nc2c(c1NC(=O)C1CC(=O)N(c3ccc(Cl)cc3)C1)CS(=O)(=O)C2 (stereo not drawn)	0.3	·	-7.9	·	0.5	·
CC(OC(=O)c1cccc(S(=O)(=O)Nc2cccc(C(F)(F)F)c2)c1)C(=O)Nc1ccc2c(c1)OCCO2 (stereo not drawn)	67.2*	0.6	16.4	-2.5	3.9	68.6*
Cc1cc(C(F)(F)F)c(C#N)c(SCC(=O)Nc2nc3ccccc3s2)n1	63.2*	-0.1	0.2	3.7	-1.5	74.0*
Cc1nn(C)c(C(=O)NCc2ccc(Cl)cc2)c1Cl	93.3*	0.0	-34.2	-2.8	-50.9	86.1*
Cc1cc(C)n(C(=O)/C(C#N)=N/Nc2cc(Cl)cc(Cl)c2)n1	103.0*	-0.6	-4.1	-4.7	42.2	93.6*
CC1CCCCC1N1CN=C(Nc2nc3ccccc3s2)NC1 (stereo not drawn)	65.8*	3.1	·	3.6	29.6	-0.8	MPTP swell DR=>100;MPTP counter DR=>80
O=C(CCc1nnc(CCc2ccccc2)o1)NC(c1cccnc1)C(F)(F)F (stereo not drawn)	-0.9	·	-1.2	·	3.6	·
CCCCNC(=O)C[C@@H]1C[C@@]2(C(=O)OC)CCCCC=C2N(Cc2ccc(Cl)cc2Cl)C1=O	-0.7	·	·	·	·	·
CC(C)NCC(O)COc1ccc(Br)cc1 (stereo not drawn)	-4.2	0.0	3.6	2.5	8.1	·
Cc1cc2nc(-c3cccc(Br)c3)c(Cc3ccccc3)n2c(C)c1Br	-0.3	·	·	·	·	·
COc1ccc(N2CCN(C3CC(=O)N(Cc4ccccc4)C3=O)CC2)cc1 (stereo not drawn)	-1.4	0.1	0.8	-2.4	-7.6	·
COc1ccc(Oc2nc(-c3ccccn3)ncc2OC)cc1	-1.0	8.9	-4.4	16.5	6.6	·
O=C(Nc1cccc(C(F)(F)F)c1)c1sc(Cl)nc1C(F)(F)F	82.9*	·	-20.2	·	-20.5	77.3*
CC(=O)c1c(C)[nH]c(C(=O)OCC(=O)Nc2cccc(S(=O)(=O)N3CCCC3)c2)c1C	61.9*	0.4	4.3	-2.9	-17.7	61.1*
CC(C)CN1C(=S)SC(C)(C)C1n1oc(=O)n(-c2ccc(Cl)cc2)c1=O (stereo not drawn)	87.8*	0.3	-17.5	14.9	38.9	94.9*
CC1CCN(C2CCN(S(=O)(=O)c3ccc(C(F)(F)F)cc3)CC2)CC1	0.4	·	-2.3	·	12.9	·
COc1ccc(C(=O)C2CCCN(C(=O)c3cccnc3SC)C2)c(C)c1 (stereo not drawn)	0.8	-0.7	-8.7	-4.0	3.7	·
CCc1ccccc1NC(=O)C1C(c2ccccc2)C1(Cl)Cl (stereo not drawn)	50.7*	-5.2	·	50.2*	-3.3	76.1*

Compound activity from PubChem.
